Data taken from ChEMBL document CHEMBL1156136, “Hypoxia-activated prodrugs: substituent effects on the properties of nitro seco-1,2,9,9a-tetrahydrocyclopropa[c]benz[e]indol-4-one (nitroCBI) prodrugs of DNA minor groove alkylating agents” (J Med Chem, 2009).
pIC50: −log10 of the molar value.

What was measured:
[1] = system: SK-OV-3; experiment: Cytotoxicity against human SKOV3 cells in oxic condition after 4 hrs by sulforhodamine B assay; assay type: functional, cell-based; settings: SK-OV-3, 4 h
In short: (§1)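 Log-phase monolayers exposed to drug for 4 h under aerobic (20% O2) or anoxic (<20 ppm O2) conditions, then sulforhodamine B staining 5 days later. IC50 interpolated as concentration lowering cell density to 50% of same-plate controls. HCR = IC50(oxic)/IC50(hypoxic), mean of intraexperiment ratios. A549 P450R line is a stable transfectant with 9-fold higher cytochrome c reduction rate than parent.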

[2] = system: SK-OV-3; experiment: Cytotoxicity against human SKOV3 cells in hypoxic condition after 4 hrs by sulforhodamine B assay; assay type: functional, cell-based; settings: SK-OV-3, 4 h; in short: as §1
[3] = system: SK-OV-3; experiment: Hypoxic cytotoxicity ratio, IC50 for human SKOV3 cells in oxic condition to IC50 for human SKOV3 cells in hypoxic condition; assay type: functional; in short: as §1
[4] = system: HT-29; experiment: Cytotoxicity against human HT-29 cells in oxic condition after 4 hrs by sulforhodamine B assay; assay type: functional, cell-based; settings: HT-29, 4 h; in short: as §1
[5] = system: HT-29; experiment: Cytotoxicity against human HT-29 cells in hypoxic condition after 4 hrs by sulforhodamine B assay; assay type: functional, cell-based; settings: HT-29, 4 h; in short: as §1
[6] = system: HT-29; experiment: Hypoxic cytotoxicity ratio, IC50 for human HT-29 cells in oxic condition to IC50 for human HT-29 cells in hypoxic condition; assay type: functional; in short: as §1

| SMILES | pIC50 [1] | pIC50 [2] | Ratio IC50 [3] | pIC50 [4] | pIC50 [5] | Ratio IC50 [6] |
| --- | --- | --- | --- | --- | --- | --- |
| COc1cc2cc(C(=O)N3CC(CCl)c4c3cc([N+](=O)[O-])c3ccccc43)[nH]c2c(OC)c1OC (centres undefined) | 5.38 | 8.77 | 2.8 | 5.47 | 8.80 | 2.5 |
| CN(C)CCOc1ccc2[nH]c(C(=O)N3CC(CCl)c4c3cc([N+](=O)[O-])c3cc(S(C)(=O)=O)ccc43)cc2c1 (centres undefined) | 5.89 | 9.92 | 11 | 6.01 | 9.57 | 4 |
| COc1cc2cc(C(=O)N3CC(CCl)c4c3cc([N+](=O)[O-])c3c(C(C)=O)cccc43)[nH]c2c(OC)c1OC (centres undefined) | 6.30 | 9.85 | 3.4 | 6.17 | 9.48 | 2 |
| CN(C)CCOc1ccc2[nH]c(C(=O)N3CC(CCl)c4c3cc([N+](=O)[O-])c3c(S(N)(=O)=O)cccc43)cc2c1 (centres undefined) | 5.43 | 6.10 | 4.6 | 5.57 | 5.92 | 2.3 |
| COc1cc2cc(C(=O)N3CC(CCl)c4c3cc([N+](=O)[O-])c3cccc([N+](=O)[O-])c43)[nH]c2c(OC)c1OC (centres undefined) | 4.26 | < 4.30 | <1.1 | 4.47 | 4.48 | 1.2 |
| COc1cc2cc(C(=O)N3CC(CCl)c4c3cc(N)c3cc(C(N)=O)ccc43)[nH]c2c(OC)c1OC (centres undefined) | 4.47 | 7.57 | 1.2 | 4.23 | 7.55 | 2.3 |
| COc1cc2cc(C(=O)N3CC(CCl)c4c3cc([N+](=O)[O-])c3cc(C(C)=O)ccc43)[nH]c2c(OC)c1OC (centres undefined) | 5.29 | 9.36 | 19 | 5.39 | 9.03 | 5.2 |
| COc1cc2cc(C(=O)N3CC(CCl)c4c3cc(N)c3cc(S(C)(=O)=O)ccc43)[nH]c2c(OC)c1OC (centres undefined) | 4.49 | 7.60 | 1.2 | 4.49 | 7.44 | 0.86 |
| CN(C)CCOc1ccc2[nH]c(C(=O)N3CC(CCl)c4c3cc(N)c3ccccc43)cc2c1 (centres undefined) | 5.17 | 8.18 | 0.97 | 5.30 | 8.46 | 1.3 |
